Bioassay records (PubChem)
beta cell repl: inducers of beta-cell replication in MIN6 cells; MIN6 cells proliferation, ATPlite luminescence, 48 h; cells starved in 0.2% serum; 100% = growth in 10% serum; proliferation, % at 10 µM; 330,000 compounds, 0.29% hits;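 active = compounds whose signal lies at least 3.5 SD above the mean of all wells on their plate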;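 also: 0% = DMSO-treated cells in low-serum medium and 100% = 10% serum control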
CRFBP-R2 block: CRF-BP/CRF-R2 complex antagonism | HEK293 CRF-R2/CRF-BP, CRF-induced calcium fluorescence | inhibition, % at 11.8 µM | 350,000 compounds, 0.59% hits;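 active = inhibition of the ligand-induced calcium signal above about 50% at the single tested concentration, limit read from the data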
H9c2 protect: protects H9c2 cardiomyocytes from peroxide injury; H2O2 injury protection, ATPLite, 2 h; protection from H2O2 cell death, % at 20 µM; 360,000 compounds, 0.63% hits; AID 588492;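 active = compounds giving at least 50% protection of heart cells from peroxide-induced death in the single-dose screen, raw or plate-pattern-corrected value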;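 also: 0% = DMSO wells with peroxide and 100% = DMSO wells without peroxide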
CRFBP-R2 agonist: agonists of human CRF-binding protein/CRF-R2 receptor complex | HEK293 CRF-R2/CRF-BP, calcium dye fluorescence (FLIPR); percent of saturating CRF peptide response | activation, % at 13.2 µM | 350,000 compounds, 0.46% hits;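 active = activation of at least 50%, plus an integration ratio under a set limit after plate pattern correction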;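 also: plate controls were neutral control wells without compound for no effect and CRF at EC100 for full effect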
hiPSC survival: enhancers of human iPSC single-cell survival | 360,000 compounds, 0.044% hits | survival enhancement, % at 20 µM | hiPSC single-cell survival, ATPlite luminescence; 100% = ROCK inhibitor wells, 0% = DMSO; in the data active = survival enhancement above about 18%;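 also: cells exposed to compounds for 16 hours before the ATP read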
UCH37 inh: inhibitors of human deubiquitinating enzyme UCH37 | 330,000 compounds, 0.33% hits | Q9Y5K5 | AID 588478 | purified proteasome/UCH37, Ub-AMC cleavage fluorescence | inhibition, % (no concentration beside the values);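 active = mean inhibition over replicate wells above about 20%, limit read from the data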;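 also: 0% = compound-free wells with enzyme and 100% = wells lacking proteasome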
Target sequence (Q9Y5K5 whole entry, looked up): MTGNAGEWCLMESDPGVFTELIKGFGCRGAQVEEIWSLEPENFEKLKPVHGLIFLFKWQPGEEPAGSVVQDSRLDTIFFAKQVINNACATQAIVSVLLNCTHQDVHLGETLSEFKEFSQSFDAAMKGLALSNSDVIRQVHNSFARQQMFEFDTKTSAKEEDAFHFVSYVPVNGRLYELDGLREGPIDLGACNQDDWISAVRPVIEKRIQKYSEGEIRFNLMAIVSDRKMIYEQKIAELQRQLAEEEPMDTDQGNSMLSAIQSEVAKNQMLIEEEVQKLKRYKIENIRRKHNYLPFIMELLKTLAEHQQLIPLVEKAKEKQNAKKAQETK
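Schedule: 30 min plus 25 min, room temperature / Material: human UCH37 within purified proteasomes / Technique: AMC fluorescence intensity at 355/460 nm / Buffer or medium: pH 7.4 Tris-HCl (50 mM) with ovalbumin, ATP-MgCl2, DTT / Controls: wells without proteasome as full block, compound-free enzyme plus substrate as uninhibited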
UCH37 reconfirm: UCH37 Ub-AMC cleavage inhibition, confirmed; shares compounds with UCH37 inh; Proteasome-bound UCH37, Ub-AMC cleavage fluorescence; inhibition, % at 20 µM; 480 compounds, 27% hits; AID 624100;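 active = average inhibition over replicates above about 50%, so the earlier screening hit is confirmed, limit read from the data; inactive = the rest, counted as false positives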;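 also: based on cleavage rate fitted by regression over a 30 min kinetic read; 0% = proteasome plus Ub-AMC and 100% = Ub-AMC without proteasome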
Starred values were filed as active, the others as inactive; . = no result given. Rows were chosen to be rich in hits. Some 2.1% of all compounds tested hit in one or more screens of this group.

SMILES	beta cell repl	CRFBP-R2 block	H9c2 protect	CRFBP-R2 agonist	hiPSC survival	UCH37 inh	UCH37 reconfirm
CC(C)C(=O)N1CCN(c2ccc(NC(=O)c3ccc4c(c3)OCCO4)cc2Cl)CC1	-4	-44	20	0	-5	1	.
O=C1C(=O)c2ccccc2-c2ccccc21	-8	-5	-33	-1	-6	87*	101*
CC(C)(C)N1C(=O)NC(=O)/C(=C\c2ccc3c(c2)CCN3CCCCl)C1=O	0	9	1	11	1	64*	1
C=C(C)C(Cc1c(OC)ccc(C(=O)/C=C/c2ccc(O)cc2)c1O)OO (stereo not drawn)	-6	-1	-8	3	-4	49*	19
CN1/C(=C\C=C2C(=O)NC(=O)NC2=O)C(C)(C)c2ccccc21	-1	-383	17	378*	0	39*	6
CN1CCN(c2ccc([N+](=O)[O-])c3no[n+]([O-])c23)CC1	.	-41	-2	49	-1	42*	29
Cc1ccc2c(c1)CC1(CN2C)C(=O)NC(=O)N(CCC2=CCCCC2)C1=O (stereo not drawn)	-1	-16	2	1	-2	35*	20
Cn1c(O)c(C(=O)c2ccccc2)c(=O)n(C)c1=O	-2	1	6	4	-2	42*	7
Cc1nc2c(=O)n(C)c(=O)nc-2n(C)n1	-4	-4	-32	2	-3	100*	100*
Cc1cccc(-n2c(O)c(/C=N/Nc3nc4c(c(=O)n(C)c(=O)n4C)n3C)c(=O)[nH]c2=S)c1	-3	-39	9	-1	1	27*	22
O=C(/C=C/c1ccc(O)c(O)c1)OC1C(O)CC(OC(=O)/C=C/c2ccc(O)c(O)c2)(C(=O)O)CC1O (stereo not drawn)	.	22	-8	1	0	12	.
NC(=N[N+](=O)[O-])N1CCN(C(=O)Oc2ccc([N+](=O)[O-])cc2)CC1	.	.	.	.	.	0	.
O=C(O)CC1OCC=C2CN3CCC45C6=CC(=O)C(=O)C([N+](=O)[O-])=C6NC4C1C2CC35 (stereo not drawn)	.	-5	-4	0	1	97*	97*
Cc1nn2c(c1-c1ccccc1)NC1=C(C(=O)CCC1)C2c1ccccc1 (stereo not drawn)	-2	-8	4	2	4	-395	.
Cc1[nH]c2ccccc2c1C=NO	.	.	.	.	.	1	.
Cc1ccc(C(=O)N/C(=C/c2ccc(C(C)C)cc2)C(=O)NCCCN2CCOCC2)cc1	0	-4	-1	0	0	8	.
CC1=N/C(=C\c2ccc([N+](=O)[O-])cc2)C(=O)N1c1ccc(Cl)cc1	0	-6	5	1	-2	7	.
CC12CC[C@H]3[C@@H](CCC4(O)C[C@H](O)CCC34C=NNC(=O)c3ccccc3Cl)C1(O)CCC2C1=CC(=O)OC1 (stereo partly drawn)	.	.	.	.	.	-4	.
COC(=O)C1=C(c2cccc(C#N)c2)C[C@@H]2CC[C@H]1N2C(=O)NCCOc1ccccc1Cl	6	0	-1	1	1	46*	7
COC(=O)C1C2c3ccccc3OC1(C)N=c1sc(=Cc3cnn(C)c3C)c(=O)n12 (stereo not drawn)	.	.	.	.	.	2	.
O=[N+]([O-])c1ccc(N(CCO)CCO)c2c1no[n+]2[O-]	.	-14	-7	11	-6	.	.
